Measured values published in ChEMBL document CHEMBL4024758, “Structure-Based Design and Discovery of New M2 Receptor Agonists” (J Med Chem, 2017).
Activity calls are given as the source filed them. No cut-off for these calls is given here.

Assays:
[1] = biological target: T1, Muscarinic acetylcholine receptor M2 (Homo sapiens, UniProt P08172); test: Displacement of [3H]N-methyl-scopolamine bromide from human recombinant muscarinic M2 receptor expressed in HEK293T cell membranes after 1 hr by liquid scintillation counting method; design: species or system HEK-293T
T1 sequence (P08172 whole entry): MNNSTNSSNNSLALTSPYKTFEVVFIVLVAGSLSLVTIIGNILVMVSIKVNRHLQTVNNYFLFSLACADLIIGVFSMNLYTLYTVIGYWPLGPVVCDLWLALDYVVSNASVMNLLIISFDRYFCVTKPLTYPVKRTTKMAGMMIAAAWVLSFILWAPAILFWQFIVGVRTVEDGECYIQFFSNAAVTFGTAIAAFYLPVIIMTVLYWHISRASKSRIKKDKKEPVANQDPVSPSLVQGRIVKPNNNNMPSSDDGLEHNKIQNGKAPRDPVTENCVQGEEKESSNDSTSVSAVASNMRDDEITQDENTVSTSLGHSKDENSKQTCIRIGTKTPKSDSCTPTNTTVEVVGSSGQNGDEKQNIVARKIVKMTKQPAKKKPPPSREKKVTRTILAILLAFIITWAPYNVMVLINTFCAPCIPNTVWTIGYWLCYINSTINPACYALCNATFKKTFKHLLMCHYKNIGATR

[2] = biological target: T2, Muscarinic acetylcholine receptor M3 (Homo sapiens, UniProt P20309); test: Displacement of [3H]N-methyl-scopolamine bromide from human recombinant muscarinic M3 receptor expressed in HEK293T cell membranes after 1 hr by liquid scintillation counting method; format: cell-based, HEK-293T
Target sequence in this assay (P20309 whole entry): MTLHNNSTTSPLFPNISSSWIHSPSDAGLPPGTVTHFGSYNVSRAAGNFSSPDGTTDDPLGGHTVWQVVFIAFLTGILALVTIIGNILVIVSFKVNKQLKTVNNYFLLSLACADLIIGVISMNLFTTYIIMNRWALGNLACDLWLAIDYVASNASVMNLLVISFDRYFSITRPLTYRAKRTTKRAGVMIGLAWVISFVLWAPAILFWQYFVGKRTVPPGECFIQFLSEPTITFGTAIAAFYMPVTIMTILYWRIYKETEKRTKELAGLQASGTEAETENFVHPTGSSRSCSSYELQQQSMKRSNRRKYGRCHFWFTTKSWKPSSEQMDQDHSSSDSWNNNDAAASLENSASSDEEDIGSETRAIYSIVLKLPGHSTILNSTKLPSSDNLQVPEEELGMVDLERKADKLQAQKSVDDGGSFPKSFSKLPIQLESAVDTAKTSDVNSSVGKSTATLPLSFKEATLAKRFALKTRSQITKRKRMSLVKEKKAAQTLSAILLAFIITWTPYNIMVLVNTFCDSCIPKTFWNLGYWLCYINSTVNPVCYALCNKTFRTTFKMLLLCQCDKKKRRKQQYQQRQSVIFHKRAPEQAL

[3] = biological target: T3, Muscarinic acetylcholine receptor M2 (Homo sapiens) (UniProt P08172); conditions: 10 uM
T3 sequence (whole entry): T1 sequence (P08172 whole entry)

[4] = biological target: T4, Muscarinic acetylcholine receptor M1 (Homo sapiens, UniProt P11229); test: Displacement of [3H]N-methyl-scopolamine bromide from human recombinant muscarinic M1 receptor expressed in HEK293T cell membranes after 1 hr by liquid scintillation counting method; format: cell-based, HEK-293T
T4 sequence (P11229 whole entry): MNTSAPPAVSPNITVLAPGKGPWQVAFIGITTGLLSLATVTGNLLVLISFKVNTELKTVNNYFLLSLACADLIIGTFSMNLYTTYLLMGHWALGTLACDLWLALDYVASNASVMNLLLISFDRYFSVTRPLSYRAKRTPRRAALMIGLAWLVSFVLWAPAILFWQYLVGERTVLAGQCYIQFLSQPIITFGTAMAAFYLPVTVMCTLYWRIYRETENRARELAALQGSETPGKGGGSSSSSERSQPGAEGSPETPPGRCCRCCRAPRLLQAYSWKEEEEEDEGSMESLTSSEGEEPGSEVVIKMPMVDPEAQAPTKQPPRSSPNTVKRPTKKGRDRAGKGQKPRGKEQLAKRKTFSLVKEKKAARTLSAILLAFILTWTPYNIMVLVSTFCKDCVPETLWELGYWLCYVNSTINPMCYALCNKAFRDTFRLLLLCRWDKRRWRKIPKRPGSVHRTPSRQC

[5] = biological target: T4, Muscarinic acetylcholine receptor M1; test: Displacement of [3H]N-methyl-scopolamine from human recombinant muscarinic M1 receptor expressed in CHO-FlpIn cells after 6 hrs by liquid scintillation counting method; format: cell-based; conditions: read-out: Ki(app)
[6] = biological target: T1, Muscarinic acetylcholine receptor M2; test: Agonist activity at human recombinant muscarinic M2 receptor co-expressed with Galphaqi5-HA in African green monkey COS7 cells assessed as IP accumulation after 2 hrs in presence of myo-[3H]inositol by liquid scintillation counting method; format: functional
[7] = biological target: T1, Muscarinic acetylcholine receptor M2; test: Displacement of [3H]N-methyl-scopolamine from human recombinant muscarinic M2 receptor expressed in CHO-FlpIn cells after 6 hrs by liquid scintillation counting method; format: cell-based; conditions: read-out: Ki(app)
[8] = biological target: T2, Muscarinic acetylcholine receptor M3; test: Agonist activity at Gq/11 coupled recombinant human M3 mAChR expressed in CHO-FlpIn cells assessed as IP-one accumulation at 100 uM after 40 mins by HTRF assay relative to ACh; format: cell-based
Target sequence in this assay (P20309 whole entry, looked up): as the sequence (P20309 whole entry) above

[9] = biological target: T5, Muscarinic acetylcholine receptor M1 (Homo sapiens) (UniProt P11229); test: Agonist activity at recombinant human muscarinic M1 receptor expressed in CHO cells assessed as upregulation in ERK1/2 phosphorylation after 5 mins by alphascreen assay relative to ACh; format: cell-based
T5 sequence (whole entry): T4 sequence (P11229 whole entry)

[10] = biological target: T3, Muscarinic acetylcholine receptor M2 (Homo sapiens); test: Agonist activity at Gi/o protein-coupled recombinant human muscarinic M2 receptor expressed in CHO-FlpIn cells preincubated for 60 mins followed by [35S]GTPgammaS addition after 30 mins by liquid scintillation counting method relative to ACh; format: functional, cell-based
Method in brief: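 Membranes (15 μg) came from CHO cells stably expressing M2R. They were equilibrated 60 min at 30 °C in buffer containing GDP plus ACh or compound. [35S]GTPγS (1 nM) was then added for 30 min at 30 °C. Samples were filtered on GF/B filters, washed with ice-cold 0.9% NaCl and counted by scintillation.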

[11] = biological target: T5, Muscarinic acetylcholine receptor M1 (Homo sapiens); test: Agonist activity at Gq/11 coupled recombinant human M1 mAChR expressed in CHO-FlpIn cells assessed as IP-one accumulation after 40 mins by HTRF assay relative to ACh; format: cell-based
Method in brief: (§1)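 Stably transfected CHO-FlpIn whole cells, 20000/well, grown overnight at 37 °C with 5% CO2. Cells were washed with PBS, then held 60 min at 37 °C in HEPES stimulation buffer with 50 mM LiCl, pH 7.4. ACh or test ligand was added and incubated 40 min.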

[12] = biological target: T4, Muscarinic acetylcholine receptor M1; test: Agonist activity at Gq/11 coupled recombinant human muscarinic M1 AChR expressed in CHO-FlpIn cells assessed as IP-one accumulation after 40 mins by HTRF assay; format: cell-based
[13] = biological target: T3, Muscarinic acetylcholine receptor M2 (Homo sapiens); test: Agonist activity at recombinant human muscarinic M2 receptor expressed in CHO cells assessed as upregulation in ERK1/2 phosphorylation after 5 mins by alphascreen assay relative to ACh; format: cell-based
[14] = biological target: T3, Muscarinic acetylcholine receptor M2 (Homo sapiens); test: Agonist activity at human recombinant muscarinic M2 receptor co-expressed with Galphaqi5-HA in African green monkey COS7 cells assessed as IP accumulation after 2 hrs in presence of myo-[3H]inositol by liquid scintillation counting method relative to carbachol; format: functional
[15] = biological target: T4, Muscarinic acetylcholine receptor M1; test: Agonist activity at recombinant human muscarinic M1 receptor expressed in CHO cells assessed as upregulation in ERK1/2 phosphorylation after 5 mins by alphascreen assay; format: cell-based
[16] = biological target: T3, Muscarinic acetylcholine receptor M2 (Homo sapiens); test: Agonist activity at recombinant human muscarinic M2 receptor expressed in HEK293 cells assessed as inhibition of forskolin-mediated cAMP accumulation after 10 mins by FRET assay relative to ACh; format: functional, cell-based
Method in brief: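 HEK293 cells stably expressed the Epac FRET cAMP sensor and M2AChR-tetO, induced with 2 μg/mL doxycycline and 1 mM sodium butyrate for 40 h. Basal CFP/YFP was read after 20 min at 37 °C. […] Basal was subtracted; results are from 4–5 experiments in duplicate.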

[17] = biological target: T2, Muscarinic acetylcholine receptor M3; test: Displacement of [3H]N-methyl-scopolamine from human recombinant muscarinic M3 receptor expressed in CHO-FlpIn cells after 6 hrs by liquid scintillation counting method; format: cell-based; conditions: read-out: Ki(app)
Target sequence in this assay (P20309 whole entry): as the sequence (P20309 whole entry) above

[18] = biological target: T3, Muscarinic acetylcholine receptor M2 (Homo sapiens); test: Agonist activity at recombinant human muscarinic M2 receptor expressed in HEK293 cells co-expressing beta-arrestin assessed as increase in beta-arrestin recruitment after 24 hrs by Bright-Glo luminescence assay relative to ACh; format: cell-based
Method in brief: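 HEK293 cells stably expressing tTA-dependent luciferase and β-arrestin-TEV protease were transiently transfected with M2-TEV-tTA. Next day, cells were plated at 15000/well in DMEM with 1% FBS. After ≥6 h, compound (0–100 μM, in HBSS-HEPES pH 7.4) was added. The following day, luminescence was read with Bright-Glo. Results are from 4–5 experiments in triplicate.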

[19] = biological target: T2, Muscarinic acetylcholine receptor M3
Target sequence in this assay (P20309 whole entry): as the sequence (P20309 whole entry) above

[20] = biological target: T1, Muscarinic acetylcholine receptor M2; test: Agonist activity at recombinant human muscarinic M2 receptor expressed in HEK293 cells co-expressing beta-arrestin assessed as increase in beta-arrestin recruitment after 24 hrs by Bright-Glo luminescence assay; format: cell-based
Method in brief: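 HEK293 cells stably expressing tTA-dependent luciferase and β-arrestin-TEV protease, transiently transfected with M2-TEV-tTA; next day plated 15000 cells/well in DMEM 1% FBS on poly-D-lysine; after ≥6 h, compounds 0–100 μM in HBSS-HEPES; following day Bright-Glo added, luminescence after 20 min; 4–5 experiments in triplicate.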

[21] = biological target: T1, Muscarinic acetylcholine receptor M2; test: Agonist activity at recombinant human muscarinic M2 receptor expressed in CHO cells assessed as upregulation in ERK1/2 phosphorylation after 5 mins by alphascreen assay; format: cell-based
[22] = biological target: T1, Muscarinic acetylcholine receptor M2; test: Agonist activity at recombinant human muscarinic M2 receptor expressed in HEK293 cells assessed as inhibition of forskolin-mediated cAMP accumulation after 10 mins by FRET assay; format: functional, cell-based
[23] = biological target: T1, Muscarinic acetylcholine receptor M2; test: Agonist activity at Gi/o protein-coupled recombinant human muscarinic M2 receptor expressed in CHO-FlpIn cells preincubated for 60 mins followed by [35S]GTPgammaS addition measured after 30 mins by liquid scintillation counting method; format: functional, cell-based
[24] = biological target: T3, Muscarinic acetylcholine receptor M2 (Homo sapiens); test: Agonist activity at Gi/o coupled recombinant human M2 mAChR expressed in CHO-FlpIn cells assessed as IP-one accumulation after 40 mins by HTRF assay; format: cell-based; method in brief: as §1
[25] = biological target: T2, Muscarinic acetylcholine receptor M3; remark: listed apart in the source
Target sequence in this assay (P20309 whole entry, looked up): as the sequence (P20309 whole entry) above

[26] = biological target: Neuronal acetylcholine receptor; alpha4/beta2 (Homo sapiens, UniProt P17787+P43681); test: Displacement of [3H]cytisine from alpha4beta2 nAChR expressed in human recombinant SH-SY5Y cell membranes after 120 mins
Chain of Neuronal acetylcholine receptor; alpha4/beta2 (P17787 whole entry): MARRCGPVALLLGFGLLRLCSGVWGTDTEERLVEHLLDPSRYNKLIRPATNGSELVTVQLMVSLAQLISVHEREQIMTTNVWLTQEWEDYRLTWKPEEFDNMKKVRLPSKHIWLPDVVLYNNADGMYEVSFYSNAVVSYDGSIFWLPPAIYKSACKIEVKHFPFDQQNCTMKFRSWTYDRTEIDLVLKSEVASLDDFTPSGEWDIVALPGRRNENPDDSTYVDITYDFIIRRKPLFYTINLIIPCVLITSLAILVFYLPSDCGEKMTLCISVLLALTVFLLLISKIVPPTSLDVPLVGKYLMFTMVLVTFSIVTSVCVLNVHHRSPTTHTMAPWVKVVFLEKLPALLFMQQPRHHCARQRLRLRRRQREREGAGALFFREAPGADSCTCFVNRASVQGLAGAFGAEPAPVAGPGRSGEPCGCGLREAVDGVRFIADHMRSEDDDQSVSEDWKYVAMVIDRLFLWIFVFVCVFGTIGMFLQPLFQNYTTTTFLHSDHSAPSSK
Chain of Neuronal acetylcholine receptor; alpha4/beta2 (P43681 whole entry): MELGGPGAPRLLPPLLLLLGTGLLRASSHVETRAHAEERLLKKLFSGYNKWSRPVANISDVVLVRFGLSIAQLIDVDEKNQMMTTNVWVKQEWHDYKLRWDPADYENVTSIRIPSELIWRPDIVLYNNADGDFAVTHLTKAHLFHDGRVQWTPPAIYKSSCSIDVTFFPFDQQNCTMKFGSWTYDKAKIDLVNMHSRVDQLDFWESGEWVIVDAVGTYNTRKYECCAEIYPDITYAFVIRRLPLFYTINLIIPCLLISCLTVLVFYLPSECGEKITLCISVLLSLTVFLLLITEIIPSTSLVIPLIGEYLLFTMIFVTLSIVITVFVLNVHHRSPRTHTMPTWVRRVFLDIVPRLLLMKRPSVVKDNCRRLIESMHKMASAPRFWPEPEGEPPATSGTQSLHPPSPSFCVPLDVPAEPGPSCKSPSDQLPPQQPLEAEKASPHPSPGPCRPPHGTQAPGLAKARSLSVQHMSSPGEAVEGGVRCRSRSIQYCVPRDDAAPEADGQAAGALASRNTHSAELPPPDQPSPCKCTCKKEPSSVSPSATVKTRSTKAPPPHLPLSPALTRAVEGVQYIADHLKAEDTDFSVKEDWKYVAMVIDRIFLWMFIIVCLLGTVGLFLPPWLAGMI

Row | Structure (SMILES) | Ki [1] [µM] | Ki [2] [µM] | Ki [4] [µM] | Ki [5] [µM] | EC50 [6] [µM] | Ki [7] [µM] | Emax [8] [%] | Emax [10] [%] | Emax [11] [%] | EC50 [12] [µM] | Emax [13] [%] | Emax [14] [%] | Emax [16] [%] | Ki [17] [µM] | Emax [18] [%] | EC50 [19] [µM] | EC50 [20] [µM] | EC50 [21] [µM] | EC50 [22] [µM] | EC50 [23] [µM] | further results
1 | COc1cccc(CCC[N+](C)(C)C)c1 | 0.63 | 0.62 | 0.33 |  |  |  |  |  |  |  |  |  |  |  |  |  |  |  |  |  | Emax [3]: < 10%
2 | COc1cccc(CC[N+](C)(C)C)c1 | 14 | > 50 | 33 | 52 | 12 | 9.1 | 43 | 100 | 48 | 9.1 | 92 | 75 | 108 | 81 | 133 | 10 | 14 | 0.83 | 6.3 | 7.8 | Emax [9]: 53%; EC50 [15]: 0.54 µM; Activity [24]: inactive
3 | C[N+](C)(C)CCc1ccc2c(c1)OCC2 | 13 | 6.3 | 6.4 | 6.8 | 21 | 2 | 17 | 100 | 8 | 4.8 | 100 | 62 | 102 | 7.8 | 118 | 3.7 | 17 | 0.24 | 11 | 3.3 | pEC50 [25]: 5.43 µM; Ki [26]: 9.7 µM; Activity [24]: inactive
